Results from different studies.
Organism: Escherichia coli
Effect on: microbial growth

For CCN1CCN(c2cc3c(cc2F)c(=O)c(C(=O)O)cn3C2CC2)CC1, the MIC was 0.0625 µg/mL (broth dilution; ATCC25922).
CCN1CCC(CCNCc2cc3cc(Br)ccc3nc2SCc2ccccc2)CC1 has an MIC of 32 µg/mL (broth dilution).
The MIC of CCCCCCCCN=c1ccn(CCCCCCCCCCn2ccc(=NCCCCCCCC)cc2)cc1 is reported as 0.5 µM.
The MIC of N=c1sc(C(=O)c2ccc(Nc3cnccn3)cc2)nn1-c1ccc([N+](=O)[O-])cc1 is reported as 6.25 µg/mL (broth dilution; ATCC10536).
CN1CCN(CCNCc2cc3cc(-c4ccccc4)ccc3nc2SCc2ccccc2)CC1 has an MIC of 16 µg/mL (broth dilution).
With Cc1ccc2[nH]nc(-c3nnc(Nc4ccc(Cl)c(Cl)c4)s3)c2c1 the MIC was 140 µg/mL (ATCC25922).
CC(=O)OCC1=C(C(=O)O)N2C(=O)[C@@H](NC(=O)Cc3cccs3)[C@H]2SC1 has an MIC of 3.12 µg/mL (broth dilution; ATCC10536).
With Cc1onc(-c2ccccc2)c1C(=O)N[C@@H]1C(=O)N2[C@@H]1SC(C)(C)[C@@H]2C(=O)O the MIC was < 0.5 µg/mL (broth dilution; ATCC25922).
For CN(C)[C@@H]1C(O)=C(C(N)=O)C(=O)[C@@]2(O)C(O)=C3C(=O)c4c(O)cccc4[C@@](C)(O)[C@H]3C[C@@H]12, the MIC was 3.1 µM (broth dilution; ATCC25922; 16 h).
With CO/N=C(\C(=O)N[C@@H]1C(=O)N2C(C(=O)[O-])=C(C[N+]3(C)CCCC3)CS[C@H]12)c1csc(N)n1 the MIC was ≤ 0.12 µg/mL.
The MIC of O=C(N[C@H](CO)[C@H](O)c1ccc([N+](=O)[O-])cc1)C(Cl)Cl is reported as 3.12 µg/mL (broth dilution; ATCC10536).
The MIC of COc1ccc2ccc(O)c(/C=N/[C@H]3CCCC[C@H]3/N=C/c3ccc(-c4ccccc4)cc3O)c2c1 is reported as > 40 µM (broth dilution; clinical isolate).
CC(C)c1ccc(/C=C2\N=C(SCC(=O)O)N(c3ccccc3)C2=O)cc1 gave an MIC of 15 µg/mL (broth dilution; ATCC25 ATCC25922).
CC(=O)OCc1nn(C)c2nc(N)[nH]c(=O)c2c1=O has an MIC of 25 µg/mL (broth dilution; BW25113; 18 h).
The MIC of Cc1ccc2[nH]nc(-c3nnc(Nc4ccc(F)cc4Cl)s3)c2c1 is reported as 72.8 µg/mL (ATCC25922).
For N#CC(C#N)=C1SC(C(=O)c2ccc(Nc3cnccn3)cc2)=NN1c1ccc([N+](=O)[O-])cc1, the MIC was 12.5 µg/mL (broth dilution; ATCC10536).
Cc1ccc2[nH]nc(-c3nnc(Nc4ccc([N+](=O)[O-])cc4)s3)c2c1 gave an MIC of 92.8 µg/mL (ATCC25922).
For CC1(C)S[C@@H]2[C@H](NC(=O)[C@H](N)c3ccccc3)C(=O)N2[C@H]1C(=O)O, the MIC was 16 µM (broth dilution; ATCC25922; 18 h, dark).
The MIC of N[C@@H](Cc1c[nH]c2ccc(Cl)cc12)C(=O)O is reported as > 200 µM (MG1655; 18 h).
C[C@@H](O)[C@H]1C(=O)N2C(C(=O)O)=C(S[C@@H]3CN[C@H](C(=O)N(C)C)C3)[C@H](C)[C@H]12 has an MIC of 0.15 µg/mL (ATCC25922; drug-resistant strain).
CCN(CC)c1ccc(C=NC(=S)c2ccccc2)c(O)c1 has an MIC of > 256 µg/mL (broth dilution; ATCC25922).
CC(=O)C1=NN(c2ccccc2)C(=C(C#N)C(=O)c2ccc(Nc3cnccn3)cc2)S1 has an MIC of 100 µg/mL (broth dilution; ATCC10536).
The MIC of c1ccc(CSc2nc3ccccc3cc2CNCc2ccc(N3CCCCC3)cc2)cc1 is reported as > 128 µg/mL (broth dilution).
CNC(C)C1CCC(N)C(OC2C(N)CC(N)C(OC3OCC(C)(O)C(NC)C3O)C2O)O1 (stereo not shown) has an MIC of 2 µg/mL (broth dilution).
C[C@@H](O)[C@H]1C(=O)N2C(C(=O)O)=C(S[C@@H]3CN[C@H](C(=O)N(C)C)C3)[C@H](C)[C@H]12 has an MIC of < 0.5 µg/mL (broth dilution; ATCC25922).
COc1ccc2ccc(O)c(/C=N/[C@H]3CCCC[C@H]3/N=C/c3c(O)cccc3F)c2c1 has an MIC of > 40 µM (broth dilution; clinical isolate).
For CCN(CC)c1ccc(C=NC(=O)c2ccc3ccccc3c2)c(O)c1, the MIC was > 256 µg/mL (broth dilution; ATCC25922).
With COc1cc(Cc2cnc(N)nc2N)cc(OC)c1OC the MIC was 0.25 µg/mL (broth dilution; BW25113; 18 h).
With Cc1ccc2[nH]nc(-c3nnc(Nc4ccc(Cl)cc4)s3)c2c1 the MIC was 81.7 µg/mL (ATCC25922).
The MIC of Brc1ccc2nc(SCc3ccccc3)c(CNCCC3CCN(C4CCCC4)CC3)cc2c1 is reported as 32 µg/mL (broth dilution).
CC[C@H]1OC(=O)[C@H](C)[C@@H](O[C@H]2C[C@@](C)(OC)[C@@H](O)[C@H](C)O2)[C@H](C)[C@@H](O[C@@H]2O[C@H](C)C[C@H](N(C)C)[C@H]2O)[C@](C)(O)C[C@@H](C)CN(C)[C@H](C)[C@@H](O)[C@]1(C)O has an MIC of 4 µM (broth dilution).
With CC[C@H]1OC(=O)[C@H](C)[C@@H](O[C@H]2C[C@@](C)(OC)[C@@H](O)[C@H](C)O2)[C@H](C)[C@@H](O[C@@H]2O[C@H](C)C[C@H](N(C)C)[C@H]2O)[C@](C)(O)C[C@@H](C)CN(C)[C@H](C)[C@@H](O)[C@]1(C)O the MIC was < 98 µg/mL (ATCC25922).
NC[C@H]1O[C@H](O[C@H]2[C@H](O)[C@@H](O[C@H]3O[C@H](CO)[C@@H](O)[C@H](N)[C@H]3O)[C@H](N)C[C@@H]2N)[C@H](N)C[C@@H]1O has an MIC of ≤ 1 µg/mL.
For Cc1ccc2[nH]nc(-c3nnc(Nc4ccc(O)cc4)s3)c2c1, the MIC was 64.7 µg/mL (ATCC25922).
COc1ccc2ccc(O)c(/C=N/[C@H]3CCCC[C@H]3/N=C/c3ccc(OCCN4CCCCC4)cc3O)c2c1 gave an MIC of > 40 µM (broth dilution; clinical isolate).
With CCCCCCCCCCCC[N+](C)(C)Cc1ccccc1 the MIC was 63 µM.
c1ccc(CSc2nc3ccc(-c4ccccc4)cc3cc2CNCCC2CCN(C3CCCC3)CC2)cc1 has an MIC of 16 µg/mL (broth dilution).
The MIC of [H]/N=C(/N)N[C@H]1[C@H](O)[C@@H](O)[C@H](O[C@@H]2O[C@@H](C)[C@](O)(C=O)[C@H]2O[C@@H]2O[C@@H](CO)[C@H](O)[C@@H](O)[C@@H]2NC)[C@@H](N/C(N)=N\[H])[C@@H]1O is reported as 20 µg/mL (broth dilution; ATCC25 ATCC25922).
With [H]/N=C(/N)N[C@H]1[C@H](O)[C@@H](O)[C@H](O[C@@H]2O[C@@H](C)[C@](O)(C=O)[C@H]2O[C@@H]2O[C@@H](CO)[C@H](O)[C@@H](O)[C@@H]2NC)[C@@H](N/C(N)=N\[H])[C@@H]1O the MIC was 2 µg/mL (broth dilution; ATCC25922).
O=C(N[C@H](CO)[C@H](O)c1ccc([N+](=O)[O-])cc1)C(Cl)Cl has an MIC of 16 µg/mL (broth dilution).
For C[C@@H](O)[C@H]1C(=O)N2C(C(=O)O)=C(S[C@@H]3CN[C@H](C(=O)N(C)C)C3)[C@H](C)[C@H]12, the MIC was ≤ 0.25 µg/mL.
For CN1CCN(CCNCc2cc3cc(Br)ccc3nc2SCc2ccccc2)CC1, the MIC was 16 µg/mL (broth dilution).
With Cc1cc(Nc2nnc(-c3n[nH]c4ccc(C)cc34)s2)cc([N+](=O)[O-])c1 the MIC was 166 µg/mL (ATCC25922).
